In ChEMBL document CHEMBL1806459, “Discovery of N-(1-ethylpropyl)-[3-methoxy-5-(2-methoxy-4-trifluoromethoxyphenyl)-6-methyl-pyrazin-2-yl]amine 59 (NGD 98-2): an orally active corticotropin releasing factor-1 (CRF-1) receptor antagonist” (J Med Chem, 2011):
Active and inactive are the calls of the source. The calls are words filed in the database; no cut-off is given here.

Experiments:
[1] = Inhibition of AMPA receptor at 4 uM
Summary of the method: (§1)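 Selectivity panel of 69 targets, test compound at 4 μM, a level set by aqueous solubility limits; percent inhibition recorded per target.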

[2] = target: Interleukin-6 (Homo sapiens) (UniProt P05231); assay: Inhibition of IL-6 at 4 uM; summary of the method: as §1
[3] = target: Insulin receptor (Homo sapiens) (UniProt P06213); assay: Inhibition of Insulin receptor at 4 uM; summary of the method: as §1
[4] = Inhibition of Neurotensin receptor at 4 uM
Summary of the method: (§2)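 Single-concentration screen within a 69-target selectivity panel. The test concentration was 4 μM, a level set by the compound's limited aqueous solubility.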

[5] = Inhibition of BGTX-insensitive N-neuronal receptor at 4 uM; summary of the method: as §1
[6] = Inhibition of Opiate receptor at 4 uM; summary of the method: as §2
[7] = target: 5-hydroxytryptamine receptor 2A (Homo sapiens) (UniProt P28223); assay: Inhibition of Serotonin 5HT2A receptor at 4 uM; summary of the method: as §2
[8] = target: 5-hydroxytryptamine receptor 5A (Homo sapiens) (UniProt P47898); assay: Inhibition of Serotonin 5HT5A receptor at 4 uM; summary of the method: as §2
[9] = target: 5-hydroxytryptamine receptor 7 (Homo sapiens) (UniProt P34969); assay: Inhibition of Serotonin 5HT7 receptor at 4 uM; summary of the method: as §2
[10] = target: Somatostatin receptor (Homo sapiens) (UniProt P35346+P30874+P31391+P30872+P32745); assay: Inhibition of somatostatin at 4 uM; summary of the method: as §2
[11] = Inhibition of diltiazem calcium channel at 4 uM; summary of the method: as §2
[12] = Inhibition of KATP channel at 4 uM; summary of the method: as §1
[13] = Inhibition of KV channel at 4 uM; summary of the method: as §1
[14] = target: Corticotropin-releasing factor receptor 1 (Rattus norvegicus, UniProt P35353); assay: Displacement of [125I]-sauvagine from rat CRF-1 receptor expressed in rat cortical membrane after 2 hrs by scintillation counting; assay type: cell membranes
Summary of the method: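 Displacement of [125I]-sauvagine binding from rat cortical membrane homogenate with increasing compound concentrations; Ki derived.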

[15] = Inhibition of phosphodiesterase 3 at 4 uM; summary of the method: as §2
[16] = Inhibition of phosphodiesterase 5 at 4 uM; summary of the method: as §2
[17] = system: Rattus norvegicus; assay: Toxicity in Sprague-Dawley rat assessed as effect on horizontal movement at 10 mg/kg, po measured after 3 hrs for 1 hr; assay type: organism-based; design: dose 10 mg/kg, route oral; conditions: in vivo
Summary of the method: (§3)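 Rats not habituated to the test environment, dosed orally at 3, 10 and 30 mg/kg. Spontaneous locomotor activity recorded after dosing: horizontal activity as movement time, plus vertical activity (rearing). Test run to exclude sedation.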

[18] = system: Rattus norvegicus; assay: Toxicity in Sprague-Dawley rat assessed as effect on vertical activity at 3 mg/kg, po measured after 3 hrs for 1 hr; assay type: organism-based; design: dose 3 mg/kg, route oral; conditions: in vivo; summary of the method: as §3
[19] = system: Rattus norvegicus; assay: Toxicity in Sprague-Dawley rat assessed as effect on vertical activity at 10 mg/kg, po measured after 3 hrs for 1 hr; assay type: organism-based; design: dose 10 mg/kg, route oral; conditions: in vivo; summary of the method: as §3
[20] = system: Rattus norvegicus; assay: Toxicity in Sprague-Dawley rat assessed as effect on vertical activity at 30 mg/kg, po measured after 3 hrs for 1 hr; assay type: organism-based; design: dose 30 mg/kg, route oral; conditions: in vivo; summary of the method: as §3
[21] = system: Rattus norvegicus; assay: Decrease in restrained-stress induced […] release in plasma of Sprague-Dawley rat at 10 mg/kg, po pretreated with compound for 3 hrs by radioimmunoassay; assay type: functional, organism-based; design: dose 10 mg/kg
Summary of the method: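 Rats orally pretreated, then restrained for 10 min to induce stress. Plasma ACTH measured and compared with vehicle/no-stress and vehicle/stress groups.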

[22] = Plasma protein binding in human; assay type: ADME, cell-free; conditions: read-out: PPB (converted)
Summary of the method: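 Binding to human plasma protein measured as percent bound.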

[23] = Inhibition of adenosine transporter at 4 uM; summary of the method: as §2
[24] = Inhibition of bombesin receptor at 4 uM; summary of the method: as §2
[25] = target: B2 bradykinin receptor (Homo sapiens) (UniProt P30411); assay: Inhibition of bradykinin B2 receptor at 4 uM; summary of the method: as §2
[26] = target: Calcitonin gene-related peptide type 1 receptor (Homo sapiens) (UniProt Q16602); assay: Inhibition of CGRP receptor at 4 uM; summary of the method: as §1
[27] = target: Cannabinoid receptor 1 (Homo sapiens) (UniProt P21554); assay: Inhibition of cannabinoid CB1 receptor at 4 uM; summary of the method: as §2
[28] = target: Cholecystokinin receptor type A (Homo sapiens) (UniProt P32238); assay: Inhibition of cholecystokinin CCKA receptor at 4 uM; summary of the method: as §2
[29] = target: D(3) dopamine receptor (Homo sapiens) (UniProt P35462); assay: Inhibition of dopamine D3 receptor at 4 uM; summary of the method: as §2
[30] = target: Endothelin receptor type B (Homo sapiens) (UniProt P24530); assay: Inhibition of endothelin ETB at 4 uM; summary of the method: as §2
[31] = Inhibition of GABA-B at 4 uM; summary of the method: as §1
[32] = target: T1, Corticotropin-releasing factor receptor 1 (Homo sapiens, UniProt P34998); assay: Displacement of [125I]-sauvagine from human CRF-1 receptor expressed in human IMR-32 cells after 2 hrs by scintillation counting; assay type: cell-based
T1 sequence (P34998 whole entry): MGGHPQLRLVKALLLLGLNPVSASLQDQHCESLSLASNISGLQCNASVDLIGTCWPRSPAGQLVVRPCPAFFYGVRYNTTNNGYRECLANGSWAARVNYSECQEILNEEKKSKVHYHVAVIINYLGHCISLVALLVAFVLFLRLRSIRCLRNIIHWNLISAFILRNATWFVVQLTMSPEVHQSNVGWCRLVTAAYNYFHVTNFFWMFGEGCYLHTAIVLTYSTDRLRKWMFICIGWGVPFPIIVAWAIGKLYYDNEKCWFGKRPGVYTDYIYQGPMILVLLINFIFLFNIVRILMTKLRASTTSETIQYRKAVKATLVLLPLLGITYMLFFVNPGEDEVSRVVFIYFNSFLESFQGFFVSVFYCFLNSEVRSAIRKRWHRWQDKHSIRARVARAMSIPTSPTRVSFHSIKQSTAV
Summary of the method: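 Competition binding against 125I-sauvagine on membrane preparations from IMR-32 human neuroblastoma cells, which express CRF-1 endogenously. Modified from a published method.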

[33] = Half life in human microsomes; assay type: ADME, Microsome
Summary of the method: (§4)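 Stability in human or rat liver microsomes; half-life (T1/2, min) of compound turnover reported.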

[34] = Half life in rat microsomes; assay type: ADME, Microsome; summary of the method: as §4
[35] = Cmax in rat at 1 mg/kg, iv; assay type: ADME, organism-based; design: dose 1 mg/kg, route intravenous; conditions: in vivo
Summary of the method: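 Rat PK, intravenous arm of a paired iv/po study. Dosed in 2% Vitamin E TPGS (tocopheryl polyethylene glycol 1000 succinate). Parameters derived from plasma: Cmax, AUC0–24 h, terminal T1/2.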

[36] = Tmax in rat at 1 mg/kg, iv; assay type: ADME, organism-based; design: dose 1 mg/kg, route intravenous; conditions: in vivo
Summary of the method: (§5)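 Rat pharmacokinetics: compounds given iv (1 or 3 mg/kg) and po (5 or 10 mg/kg) in 2% Vitamin E TPGS (tocopheryl polyethylene glycol 1000 succinate). Plasma sampled over 24 h for Cmax, Tmax, AUC0–24 h, T1/2, clearance, Vss and oral bioavailability. Brain to plasma ratio also measured.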

[37] = Tmax in rat at 10 mg/kg, po; assay type: ADME, organism-based; design: dose 10 mg/kg, route oral; conditions: in vivo; summary of the method: as §5
[38] = system: Rattus norvegicus; assay: Volume of distribution at steady state in rat at 10 mg/kg, po; assay type: ADME, organism-based; design: dose 10 mg/kg, route oral; conditions: in vivo; summary of the method: as §5
[39] = Bioavailability in rat at 1 mg/kg, […]; assay type: ADME, organism-based; conditions: in vivo
Summary of the method: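 Rat PK with paired iv and oral dosing, vehicle 2% Vitamin E TPGS. Clearance and Vss from the iv arm; oral bioavailability F from comparing exposure after oral and iv doses.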

Interleukin-6 (Homo sapiens), sequence (P05231 whole entry): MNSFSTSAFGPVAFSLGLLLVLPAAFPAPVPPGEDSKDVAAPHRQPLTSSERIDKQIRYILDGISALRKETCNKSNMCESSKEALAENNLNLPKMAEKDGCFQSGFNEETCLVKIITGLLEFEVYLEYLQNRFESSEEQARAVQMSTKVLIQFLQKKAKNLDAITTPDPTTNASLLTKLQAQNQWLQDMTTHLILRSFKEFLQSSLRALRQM
D(3) dopamine receptor (Homo sapiens), sequence (P35462 whole entry): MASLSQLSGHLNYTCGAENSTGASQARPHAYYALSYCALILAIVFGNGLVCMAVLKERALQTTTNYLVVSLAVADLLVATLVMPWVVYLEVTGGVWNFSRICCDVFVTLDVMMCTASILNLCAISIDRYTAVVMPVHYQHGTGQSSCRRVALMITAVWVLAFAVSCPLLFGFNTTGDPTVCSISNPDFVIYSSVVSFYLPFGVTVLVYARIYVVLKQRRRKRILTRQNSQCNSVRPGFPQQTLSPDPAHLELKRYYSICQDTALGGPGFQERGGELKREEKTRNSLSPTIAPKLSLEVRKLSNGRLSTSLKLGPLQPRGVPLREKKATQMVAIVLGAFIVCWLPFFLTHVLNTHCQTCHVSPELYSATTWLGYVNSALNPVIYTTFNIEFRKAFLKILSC
5-hydroxytryptamine receptor 7 (Homo sapiens), sequence (P34969 whole entry): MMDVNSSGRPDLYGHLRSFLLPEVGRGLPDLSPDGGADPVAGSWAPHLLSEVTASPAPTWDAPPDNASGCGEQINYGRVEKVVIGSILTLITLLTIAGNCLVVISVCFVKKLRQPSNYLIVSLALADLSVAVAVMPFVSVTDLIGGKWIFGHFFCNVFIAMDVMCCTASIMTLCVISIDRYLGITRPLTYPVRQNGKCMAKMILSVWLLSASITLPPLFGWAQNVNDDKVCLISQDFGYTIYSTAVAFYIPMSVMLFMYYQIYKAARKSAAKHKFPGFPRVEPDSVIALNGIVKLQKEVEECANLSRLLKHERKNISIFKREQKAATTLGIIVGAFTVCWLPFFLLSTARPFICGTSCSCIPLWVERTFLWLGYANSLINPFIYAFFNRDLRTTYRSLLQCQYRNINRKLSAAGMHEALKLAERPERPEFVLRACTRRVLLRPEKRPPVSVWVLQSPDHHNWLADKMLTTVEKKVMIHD
5-hydroxytryptamine receptor 5A (Homo sapiens), sequence (P47898 whole entry): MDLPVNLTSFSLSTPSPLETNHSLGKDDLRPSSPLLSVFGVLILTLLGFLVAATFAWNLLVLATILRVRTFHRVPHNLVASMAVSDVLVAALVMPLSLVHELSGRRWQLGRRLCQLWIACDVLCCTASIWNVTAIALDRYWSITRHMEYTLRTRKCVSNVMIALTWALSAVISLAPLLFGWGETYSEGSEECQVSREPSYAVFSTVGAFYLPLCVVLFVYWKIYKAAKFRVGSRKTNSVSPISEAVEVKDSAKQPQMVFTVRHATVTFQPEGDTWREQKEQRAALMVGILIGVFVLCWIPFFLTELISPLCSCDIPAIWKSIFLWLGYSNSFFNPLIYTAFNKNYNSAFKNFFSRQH
Calcitonin gene-related peptide type 1 receptor (Homo sapiens), sequence (Q16602 whole entry): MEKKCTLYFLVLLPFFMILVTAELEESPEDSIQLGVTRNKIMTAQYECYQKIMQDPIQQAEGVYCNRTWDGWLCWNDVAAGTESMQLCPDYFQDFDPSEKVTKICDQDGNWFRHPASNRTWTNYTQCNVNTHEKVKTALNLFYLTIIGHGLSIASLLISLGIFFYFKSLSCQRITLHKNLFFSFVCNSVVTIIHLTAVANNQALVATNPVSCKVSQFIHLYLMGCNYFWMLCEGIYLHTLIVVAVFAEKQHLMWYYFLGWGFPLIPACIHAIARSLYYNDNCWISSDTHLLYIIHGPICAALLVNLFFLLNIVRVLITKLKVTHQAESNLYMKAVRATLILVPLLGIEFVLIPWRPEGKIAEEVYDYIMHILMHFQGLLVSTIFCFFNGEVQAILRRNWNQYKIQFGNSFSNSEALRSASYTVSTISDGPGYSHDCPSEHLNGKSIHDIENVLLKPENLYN
Cholecystokinin receptor type A (Homo sapiens), sequence (P32238 whole entry): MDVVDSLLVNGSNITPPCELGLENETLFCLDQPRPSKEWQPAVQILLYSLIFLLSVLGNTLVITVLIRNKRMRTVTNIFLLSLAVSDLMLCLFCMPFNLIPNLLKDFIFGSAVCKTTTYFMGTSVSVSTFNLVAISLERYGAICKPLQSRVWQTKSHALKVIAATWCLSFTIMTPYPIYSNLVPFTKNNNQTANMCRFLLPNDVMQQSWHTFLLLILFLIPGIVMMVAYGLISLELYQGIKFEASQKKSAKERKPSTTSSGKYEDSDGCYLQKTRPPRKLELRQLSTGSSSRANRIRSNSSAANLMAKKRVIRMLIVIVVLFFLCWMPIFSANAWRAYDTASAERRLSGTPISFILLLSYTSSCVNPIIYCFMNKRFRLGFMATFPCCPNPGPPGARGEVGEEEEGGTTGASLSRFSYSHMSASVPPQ
5-hydroxytryptamine receptor 2A (Homo sapiens), sequence (P28223 whole entry): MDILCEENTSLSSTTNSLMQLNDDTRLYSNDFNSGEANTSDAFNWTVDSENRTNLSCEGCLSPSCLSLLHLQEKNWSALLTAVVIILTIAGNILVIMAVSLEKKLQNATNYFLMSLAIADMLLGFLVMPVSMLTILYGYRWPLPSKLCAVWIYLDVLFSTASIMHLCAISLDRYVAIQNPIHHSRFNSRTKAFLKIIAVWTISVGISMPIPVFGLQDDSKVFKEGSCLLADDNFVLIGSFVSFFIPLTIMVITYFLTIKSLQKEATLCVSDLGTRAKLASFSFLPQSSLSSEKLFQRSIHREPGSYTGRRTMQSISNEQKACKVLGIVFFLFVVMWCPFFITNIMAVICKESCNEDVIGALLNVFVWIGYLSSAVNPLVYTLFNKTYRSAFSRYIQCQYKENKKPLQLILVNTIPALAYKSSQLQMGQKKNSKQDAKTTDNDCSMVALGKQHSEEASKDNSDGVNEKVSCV
Corticotropin-releasing factor receptor 1 (Rattus norvegicus, UniProt P35353), sequence (P35353 whole entry): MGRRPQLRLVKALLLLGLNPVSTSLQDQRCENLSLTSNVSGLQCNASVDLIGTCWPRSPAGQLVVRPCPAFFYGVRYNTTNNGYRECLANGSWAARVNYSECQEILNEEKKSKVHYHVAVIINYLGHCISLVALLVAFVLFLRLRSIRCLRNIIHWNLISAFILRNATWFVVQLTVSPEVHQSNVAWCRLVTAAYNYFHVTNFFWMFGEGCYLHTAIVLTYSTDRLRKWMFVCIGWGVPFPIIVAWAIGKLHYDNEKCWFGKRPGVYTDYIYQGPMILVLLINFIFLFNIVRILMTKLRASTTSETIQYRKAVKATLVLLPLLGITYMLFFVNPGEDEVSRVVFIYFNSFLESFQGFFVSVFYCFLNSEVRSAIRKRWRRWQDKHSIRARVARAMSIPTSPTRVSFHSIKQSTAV
B2 bradykinin receptor (Homo sapiens), sequence (P30411 whole entry): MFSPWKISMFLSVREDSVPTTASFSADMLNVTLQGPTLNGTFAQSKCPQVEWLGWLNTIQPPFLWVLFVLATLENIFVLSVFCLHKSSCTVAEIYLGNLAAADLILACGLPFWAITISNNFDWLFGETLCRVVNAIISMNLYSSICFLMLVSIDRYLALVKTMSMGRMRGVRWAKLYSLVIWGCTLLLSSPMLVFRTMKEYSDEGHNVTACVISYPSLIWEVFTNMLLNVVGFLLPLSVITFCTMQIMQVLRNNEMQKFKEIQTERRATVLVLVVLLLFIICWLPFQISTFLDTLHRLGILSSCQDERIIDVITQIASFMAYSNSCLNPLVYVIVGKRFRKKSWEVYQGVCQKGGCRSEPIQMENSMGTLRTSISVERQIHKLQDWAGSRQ
Endothelin receptor type B (Homo sapiens), sequence (P24530 whole entry): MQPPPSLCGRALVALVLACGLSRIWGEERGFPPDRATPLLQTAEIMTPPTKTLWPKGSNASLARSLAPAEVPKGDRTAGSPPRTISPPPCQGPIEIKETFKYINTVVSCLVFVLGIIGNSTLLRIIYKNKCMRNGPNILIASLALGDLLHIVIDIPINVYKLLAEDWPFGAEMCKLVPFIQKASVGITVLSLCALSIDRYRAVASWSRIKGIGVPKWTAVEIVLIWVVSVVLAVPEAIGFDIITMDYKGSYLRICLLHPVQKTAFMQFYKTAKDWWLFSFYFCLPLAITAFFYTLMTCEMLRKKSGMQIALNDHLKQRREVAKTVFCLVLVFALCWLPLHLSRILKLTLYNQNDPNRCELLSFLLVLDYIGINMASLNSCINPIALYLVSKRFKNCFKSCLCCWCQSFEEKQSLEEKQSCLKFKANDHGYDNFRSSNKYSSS
Cannabinoid receptor 1 (Homo sapiens), sequence (P21554 whole entry): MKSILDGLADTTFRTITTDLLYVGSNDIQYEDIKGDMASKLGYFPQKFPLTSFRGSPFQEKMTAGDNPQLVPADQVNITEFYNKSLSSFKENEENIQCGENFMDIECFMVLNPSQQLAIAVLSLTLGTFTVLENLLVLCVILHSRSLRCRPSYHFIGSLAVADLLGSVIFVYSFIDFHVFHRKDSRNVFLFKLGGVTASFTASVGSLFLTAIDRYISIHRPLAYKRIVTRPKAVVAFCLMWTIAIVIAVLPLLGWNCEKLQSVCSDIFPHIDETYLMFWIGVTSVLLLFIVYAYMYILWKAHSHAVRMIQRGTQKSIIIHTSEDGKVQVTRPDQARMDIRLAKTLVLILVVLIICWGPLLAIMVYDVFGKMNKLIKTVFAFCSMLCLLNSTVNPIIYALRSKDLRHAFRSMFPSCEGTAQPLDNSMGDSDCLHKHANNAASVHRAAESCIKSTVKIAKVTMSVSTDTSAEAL

In the case of `CCC(CC)Nc1nc(C)c(-c2ccc(OC(F)(F)F)cc2OC)nc1OC`, the inhibition [1] is reported as > 16%, the inhibition [2] is reported as > 16% and the inhibition [3] is reported as > 16%. For the same molecule, the inhibition [4] was > 16%, the inhibition [5] was > 16% and the inhibition [6] was > 16%. For the same molecule, the inhibition [7] was > 16%, the inhibition [8] was > 16% and the inhibition [9] was > 16%. For the same molecule, the inhibition [10] was > 16%, the inhibition [11] was > 16% and the inhibition [12] was > 16%. The inhibition [13] was > 16%, the Ki [14] was 9.8 nM and the inhibition [15] was > 16%. The inhibition [16] was > 16%, the Activity [17] was “Non-toxic” and the Activity [18] was “Non-toxic”. The Activity [19] was “Non-toxic”, the Activity [20] was “Non-toxic” and the Activity [21] was “Active”. For the same molecule, the fraction unbound [22] was 0.008, the inhibition [23] was > 16% and the inhibition [24] was > 16%. For the same molecule, the inhibition [25] was > 16%, the inhibition [26] was > 16% and the inhibition [27] was > 16%. For the same molecule, the inhibition [28] was > 16%, the inhibition [29] was > 16% and the inhibition [30] was > 16%. For the same molecule, the inhibition [31] was > 16%, the Ki [32] was 1 nM and the half-life [33] was 2 h. The half-life [34] was 2 h, the Cmax [35] was 456 ng/mL and the Tmax [36] was 4 h. For the same molecule, the Tmax [37] was 4 h, the Vdss [38] was 7.8 L/kg and the bioavailability [39] was 45%.
